Assay outcomes as filed in PubChem.
An excerpt weighted towards active compounds, which were near 2% of everything screened.
PAD4 FP inh: human PAD4 inhibitors, primary screen, biochemical, fluorescence polarization, 1536-well format; actives 0.41% (n = 330,000); AID 485272, 2010; inhibition, % at 6.36 µM; Protein-arginine deiminase type-4 (Homo sapiens), Q9UM07; recombinant PAD4, RCA probe fluorescence polarization;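 active = percent inhibition above a cutoff equal to the mean of all tested compounds plus 3 SD, cut at about 15% in these data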;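 note: 0% = PAD4 with RCA probe and DMSO and 100% = probe without PAD4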
Target sequence (Q9UM07 whole entry, looked up): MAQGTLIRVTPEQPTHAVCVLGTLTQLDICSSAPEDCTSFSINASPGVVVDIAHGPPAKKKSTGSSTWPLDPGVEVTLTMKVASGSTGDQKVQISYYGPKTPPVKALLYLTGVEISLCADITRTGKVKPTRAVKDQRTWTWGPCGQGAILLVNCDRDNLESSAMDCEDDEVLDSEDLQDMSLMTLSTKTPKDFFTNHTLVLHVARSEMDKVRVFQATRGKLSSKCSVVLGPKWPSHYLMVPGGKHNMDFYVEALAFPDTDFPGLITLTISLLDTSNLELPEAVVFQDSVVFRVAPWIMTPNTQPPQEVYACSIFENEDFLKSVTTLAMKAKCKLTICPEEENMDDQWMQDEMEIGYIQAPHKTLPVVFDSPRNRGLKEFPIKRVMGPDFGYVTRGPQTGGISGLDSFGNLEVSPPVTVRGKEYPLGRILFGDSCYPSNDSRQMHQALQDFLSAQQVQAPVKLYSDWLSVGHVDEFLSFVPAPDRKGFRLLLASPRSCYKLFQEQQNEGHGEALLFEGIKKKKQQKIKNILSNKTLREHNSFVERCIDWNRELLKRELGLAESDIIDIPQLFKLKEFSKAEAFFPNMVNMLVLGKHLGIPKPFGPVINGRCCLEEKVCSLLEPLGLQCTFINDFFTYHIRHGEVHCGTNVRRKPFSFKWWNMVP
PP5 inh: PP5 phosphatase inhibitors, primary screen, biochemical, fluorescence; actives 0.18% (n = 320,000); Serine/threonine-protein phosphatase 5 (Homo sapiens), P53041; purified PP5c, OMFP substrate fluorescence; inhibition, % at 6.7 µM;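 active = inhibition above the campaign's mean inhibition across all tested compounds plus 3 SD, cut at about 9.5% in these data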;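 note: 0% = DMSO only and 100% = 100 µM cantharidin control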
UCH37 DUB inh: inhibitors of human UCH37 deubiquitinase, primary screen, biochemical, Ub-AMC cleavage, fluorescence. Ubiquitin carboxyl-terminal hydrolase isozyme L5 (Homo sapiens), Q9Y5K5. purified proteasome/UCH37. inhibition, % (concentration not given with the values). actives 0.33% (n = 330,000);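 active = mean inhibition over replicate wells above about 20%, limit read from the data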;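 note: 0% = compound-free wells with enzyme and 100% = wells lacking proteasome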
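System: Proteasome-associated human UCH37 deubiquitinase; Input: 0.15 nM proteasome in added enzyme buffer; Also added: Ub-AMC substrate from 1 µM stock; Incubation: 30 min compound-proteasome preincubation then 25 min substrate reaction, room temperature; Detection: fluorescence, ex 355 nm, em 460 nm; Read-out: % inhibition of Ub-AMC cleavage fluorescence; Benchmarks: no-proteasome and no-compound wells.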
Fh CTSL1 inh: Fasciola hepatica cathepsin L1 inhibitors, primary screen, counter-screen for PFM18AAP inhibitor project, biochemical, QFRET, fluorogenic peptide substrate. recombinant F. hepatica cathepsin L1, Z-Leu-Arg-MCA fluorescence. inhibition, % at 5.96 µM. actives 0.49% (n = 300,000). AID 1906, 2009;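 active = inhibition above the mean of all tested compounds plus 3 SD, set per screening campaign, cut at about 17% in these data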;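 note: 0% = plate median of test compound wells and 100% = 1 µM Z-Phe-Ala-diazomethylketone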
Apaf-1 inh: inhibitors of human Apaf-1 apoptosome, primary screen, biochemical, DEVD-Rh110 fluorescence, uHTS. Apoptotic protease-activating factor 1 (Homo sapiens), O14727. reconstituted apoptosome caspase-3 activity. inhibition, % at 20 µM. actives 0.71% (n = 330,000). AID 489030, 2010; active = inhibition of at least 40% at 20 µM;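 note: plate controls were DMSO wells for no effect and DEVD-CHO caspase inhibitor wells for full effect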
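Assay system: Apoptosome proteins | Medium: pH 7.5 Hepes buffer with CHAPS, BSA, DTT | Also added: Cytochrome c and DEVD-Rh110 substrate | Times: 30 min plus 50 min, RT | Detection: Rhodamine 110 fluorescence at Ex 480/Em 540 nm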
GSTO1 inh: inhibitors of recombinant GSTO1, primary screen, counter-screen for RBBP9 inhibitor project, biochemical, fluorescence polarization; actives 1.1% (n = 300,000); activity-based probe fluorescence polarization; Glutathione S-transferase omega-1 (Homo sapiens), P78417; inhibition, % at 5.96 µM;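 active = inhibition above the campaign mean inhibition plus 3 SD, cut at about 35% in these data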;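 note: 0% = GSTO1-1 with DMSO and 100% = wells lacking GSTO1-1 enzyme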
PAD4 confirm: human PAD4 inhibitors, confirmation, biochemical, fluorescence polarization; shares compounds with PAD4 FP inh; inhibition, % at 6.36 µM; actives 28% (n = 1,200); recombinant PAD4, RCA probe fluorescence polarization; AID 488796, 2010;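 active = mean inhibition across replicates above the hit cutoff set by the earlier primary screen, cut at about 15% in these data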;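 note: inhibitors block active-site labeling by the probe so polarization falls; 0% = PAD4 with probe and DMSO and 100% = probe without PAD4 enzyme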
Apaf-1 inh conf2: Apaf-1 inhibitors, single-dose retest, confirmation, biochemical, fluorescence, DEVD-Rh110, 20 µM | shares compounds with Apaf-1 inh | inhibition, % at 20 µM | actives 25% (n = 1,800) | AID 504614, 2011 | reconstituted apoptosome, caspase-3 DEVD-Rh110 fluorescence;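 active = mean inhibition of at least 40% at 20 µM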;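 note: plate controls were DMSO wells for no effect and DEVD-CHO caspase inhibitor control wells for full effect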
Rh110 interf inh: Rh110 fluorescence interference by putative Apaf-1 inhibitors, confirmation, artefact control for Apaf-1 inhibitor project, biochemical, 20 µM; shares compounds with Apaf-1 inh; quenched caspase reaction; activation (fluorescence interference), % at 20 µM; 1,800 tested, under 10 active; AID 504615, 2011;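 active = signal rise of 40% or more at 20 µM, treated as a fluorescence artifact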
Apaf1 inh interf: fluorescence interference of Apaf-1 inhibitor hits, dose response, artefact control for Apaf-1 inhibitor project. 460 tested, under 10 active. IC50, µM. shares compounds with Apaf-1 inh. fluorescence interference counterscreen, Apaf-1 assay format; call rule not given here
UCH37 reconfirm: retest of human UCH37 deubiquitinase inhibitors, confirmation, biochemical, Ub-AMC cleavage rate, fluorescence | Proteasome-bound UCH37 | actives 27% (n = 480) | shares compounds with UCH37 DUB inh | inhibition, % at 20 µM;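 active = average inhibition over replicates above about 50%, so the earlier screening hit is confirmed, limit read from the data; inactive = the rest, counted as false positives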;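 note: based on cleavage rate fitted by regression over a 30 min kinetic read; 0% = proteasome plus Ub-AMC and 100% = Ub-AMC without proteasome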
* hit, by the source's call.

Results for Cc1ccc(-c2nn(-c3ccccc3)cc2/C=C2\SC(=S)N(CC(=O)O)C2=O)cc1 ?
PAD4 FP inh: 15*; PP5 inh: -1; UCH37 DUB inh: 21*; Fh CTSL1 inh: 1; Apaf-1 inh: 0; GSTO1 inh: -4; PAD4 confirm: 3

What do the screens show for `O=C(CNC(=O)c1ccccc1F)NN=Cc1cn[nH]c1-c1ccccc1`?
UCH37 DUB inh: 2

How did COc1ccc(NC(=O)CSCC(=O)N(C)CC(=O)Nc2ccc(Cl)c(C(F)(F)F)c2)cc1 do in these assays?
PAD4 FP inh: -1; PP5 inh: 1; UCH37 DUB inh: 1; Fh CTSL1 inh: 2; Apaf-1 inh: 16; GSTO1 inh: -13

How did O=C(CN1CCN(c2ccccn2)CC1)Nc1nc2ccccc2s1 do in these assays?
PAD4 FP inh: 18*; PP5 inh: 1; UCH37 DUB inh: 4; Fh CTSL1 inh: -4; Apaf-1 inh: -9; GSTO1 inh: 8; PAD4 confirm: 6

Results for COC/C=C/C1=CC2=CC(=O)C(C)(OC(=O)c3cnc4ccccc4n3)C(=O)C2=CN1Cc1ccccc1 (configuration not stated) ?
PAD4 FP inh: 5; PP5 inh: 3; UCH37 DUB inh: 4; Fh CTSL1 inh: -1; Apaf-1 inh: 32; GSTO1 inh: 16

How did O=C1/C(=C/C=C/c2ccco2)SC(=S)N1NS(=O)(=O)c1ccccc1 do in these assays?
PAD4 FP inh: 65*; PP5 inh: -2; UCH37 DUB inh: 19; Fh CTSL1 inh: 12; Apaf-1 inh: 27; GSTO1 inh: -3; PAD4 confirm: 3

What do the screens show for `COC(=O)c1ccccc1NC(=O)CSc1nc(O)c(-c2ccccc2)c(=O)[nH]1`?
PAD4 FP inh: 17*; PP5 inh: 1; UCH37 DUB inh: 9; Fh CTSL1 inh: 0; Apaf-1 inh: -17; GSTO1 inh: 2; PAD4 confirm: 17*

How did O=c1c(=Cc2ccc(CNS(=O)(=O)c3ccccc3)o2)sc2n1CCN=2 do in these assays?
UCH37 DUB inh: 12

Results for CCn1c2ccccc2c2cc(/C(C)=N/O)ccc21 ?
PAD4 FP inh: 16*; PP5 inh: 4; Fh CTSL1 inh: 1; Apaf-1 inh: 9; GSTO1 inh: 6; PAD4 confirm: 0

How did Cc1ccc(NC(=O)C2C3CCCC2C3c2ccccc2)cc1C (configuration not stated) do in these assays?
PAD4 FP inh: -1; PP5 inh: -1; UCH37 DUB inh: 0; Fh CTSL1 inh: 3; Apaf-1 inh: 0; GSTO1 inh: -5

How did COc1ccc(CNC(=O)CC(C)=NNC(=O)COc2ccc(C)cc2Br)cc1 do in these assays?
UCH37 DUB inh: 0

Results for COc1ccc(-c2cc(=O)[nH][nH]2)cc1 ?
PAD4 FP inh: 56*; PP5 inh: -1; UCH37 DUB inh: 3; Fh CTSL1 inh: 0; Apaf-1 inh: 17; GSTO1 inh: 24; PAD4 confirm: -5

What do the screens show for `CCn1c(SCC(=O)NN=C/C=C/c2ccccc2[N+](=O)[O-])nnc1-c1ccccc1`?
UCH37 DUB inh: 6

Results for N#Cc1c(N=Cc2cc3ccccc3s2)sc2c1CCC2 ?
UCH37 DUB inh: 7

What do the screens show for `COCCn1cnc2c(c1=O)c1nc3ccccc3nc1n2N=Cc1ccco1`?
UCH37 DUB inh: 2

What do the screens show for `O=C(ON=C(c1ccccc1)c1ccncc1)c1ccccc1F`?
UCH37 DUB inh: 0

What do the screens show for `Cc1cccc(NC(=S)NCc2ccc3c(c2)cc(C)n3C)c1C`?
PAD4 FP inh: 19*; PP5 inh: 3; UCH37 DUB inh: 0; Fh CTSL1 inh: 6; Apaf-1 inh: 66*; GSTO1 inh: 2; PAD4 confirm: -4; Apaf-1 inh conf2: 16; Rh110 interf inh: 5

Results for CCOc1ccc2nc(NC(=O)CN3CCN(c4ccccn4)CC3)sc2c1 ?
PAD4 FP inh: 4; PP5 inh: 5; UCH37 DUB inh: -2; Fh CTSL1 inh: -2; Apaf-1 inh: 11; GSTO1 inh: -4

How did O=[N+]([O-])c1c(Nc2ccccn2)cc(Cl)c2nonc12 do in these assays?
PAD4 FP inh: 49*; PP5 inh: -2; UCH37 DUB inh: 9; Fh CTSL1 inh: 8; Apaf-1 inh: 91*; GSTO1 inh: -47; PAD4 confirm: -114; Apaf-1 inh conf2: 28; Rh110 interf inh: -2

How did COc1ccccc1OCC(=O)NN=Cc1cccc2cccnc12 do in these assays?
UCH37 DUB inh: 4

What do the screens show for `COC(=O)c1ccc2c(c1)SC1=C(CCCC1=O)N2`?
PAD4 FP inh: 43*; PP5 inh: 2; UCH37 DUB inh: 1; Fh CTSL1 inh: 1; Apaf-1 inh: 0; GSTO1 inh: 15; PAD4 confirm: 40*
